Source: ChEMBL document CHEMBL4308833, “A Thieno[2,3- d]pyrimidine Scaffold Is a Novel Negative Allosteric Modulator of the Dopamine D2 Receptor” (J Med Chem, 2018)
Active and inactive are the calls of the source. No cut-off for these calls is given here.

How the values were obtained:
[1] = target: D(2) dopamine receptor (Homo sapiens) (UniProt P14416); test: Displacement of [3H]Raclopride from recombinant human D2L receptor expressed in Flp-In CHO cell membranes after 2 to 3 hrs by microbeta counting method
Summary of the method: (§1)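 hD2LR FlpIn CHO membrane homogenate (15 µg protein) was co-incubated with 0.5 nM [3H]raclopride and test compound at 10^-3 to 10^-7 M (half-log dilutions from DMSO stock, in duplicate). Incubation was 2-3 h at 25 °C in HEPES buffer, pH 7.4. Nonspecific binding was defined with 10 µM haloperidol. Filtration was followed by scintillation counting. KB and cooperativity α were obtained from an allosteric ternary complex model.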

[2] = target: D(2) dopamine receptor (Homo sapiens) (UniProt P14416); test: (§2) Negative allosteric modulation of recombinant human D2L receptor expressed in Flp-In CHO cells assessed as inhibition of dopamine-induced reduction in forskolin stimulated cAMP accumulation preincubated for 30 mins followed by forskolin stimulation and measured after 30 mins by BRET assay; format: functional, cell-based
[3] = target: D(2) dopamine receptor (Homo sapiens) (UniProt P14416); test: as §2, with “accumulation by measuring co-operativity factor” for “accumulation”; format: functional, cell-based
[4] = target: D(2) dopamine receptor (Homo sapiens) (UniProt P14416); test: as §2, with “accumulation by measuring modulation of dopamine efficacy” for “accumulation”; format: functional, cell-based
[5] = target: D(2) dopamine receptor (Homo sapiens) (UniProt P14416); test: as §2, with “accumulation by measuring co-operativity factor up to 100 uM” for “accumulation”; format: functional, cell-based
[6] = target: D(2) dopamine receptor (Homo sapiens) (UniProt P14416); test: Displacement of [3H]Raclopride from recombinant human D2L receptor expressed in Flp-In CHO cell membranes assessed as co-operativity factor after 2 to 3 hrs by microbeta counting method; summary of the method: as §1

Chain of D(2) dopamine receptor (Homo sapiens) (P14416 whole entry): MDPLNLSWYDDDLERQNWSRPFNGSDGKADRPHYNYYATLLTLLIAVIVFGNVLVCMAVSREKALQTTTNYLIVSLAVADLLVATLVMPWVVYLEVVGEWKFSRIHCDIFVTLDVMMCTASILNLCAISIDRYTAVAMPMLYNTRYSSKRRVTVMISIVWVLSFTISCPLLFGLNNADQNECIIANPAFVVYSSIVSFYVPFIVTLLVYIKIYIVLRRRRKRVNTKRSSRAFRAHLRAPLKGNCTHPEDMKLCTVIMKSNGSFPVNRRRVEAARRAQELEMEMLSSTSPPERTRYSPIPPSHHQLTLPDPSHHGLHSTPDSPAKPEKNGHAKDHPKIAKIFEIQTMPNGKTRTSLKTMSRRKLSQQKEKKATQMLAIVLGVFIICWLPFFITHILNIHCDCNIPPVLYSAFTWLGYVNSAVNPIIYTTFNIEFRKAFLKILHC

SMILES | Kb [1] [µM] | pKb [1] | Kb [2] [µM] | pKb [2] | Activity [3] | log(activity) [3] | log(activity) [4] | inhibition [5] | Activity [6] | log(activity) [6] | Activity [4]
FC(F)(F)c1cccc(Nc2nc(CN3CCOCC3)nc3sccc23)c1 | – | 3.91 | – | – | – | – | – | inactive | – | – | –
CCN(CC)c1ncnc2sccc12 | 23 | 4.65 | 4.6 | 5.31 | – | 0 | -0.89 | – | 0.1 | -1.01 | 0.13
FC(F)(F)c1cccc(Nc2nc(CN3CCOCC3)nc3sc(C4CCCCC4)cc23)c1 | 45.8 | 4.34 | 5.37 | 5.27 | 0.13 | -0.9 | 0 | – | – | – | –
FC(F)(F)c1cccc(Nc2ncnc3sccc23)c1 | 63 | 4.2 | 0.8 | 6.13 | 0.37 | -0.43 | 0 | – | – | – | –
FC(F)(F)c1cccc(Nc2nc(CCCCN3CCOCC3)nc3sccc23)c1 | 19 | 4.71 | 1.4 | 5.85 | 0.13 | -0.88 | -1.21 | – | – | – | 0.06
CCN(CC)c1ncnc2sc3c(c12)CCCC3 | 17 | 4.76 | 1.92 | 5.72 | – | 0 | -3 | – | – | – | –
O=c1[nH]cnc2sc3c(c12)CCCC3 | – | – | – | – | – | – | – | inactive | – | – | –
CN(C)c1nc(CN2CCOCC2)nc2sc(Cc3ccccc3)cc12 | 30 | 4.51 | 4.9 | 5.31 | 0.68 | -0.17 | -0.84 | – | – | – | 0.15

Results, then the compound that gave them:

Kb [1] [µM] | pKb [1] | Kb [2] [µM] | pKb [2] | Activity [3] | log(activity) [3] | log(activity) [4] | inhibition [5] | Activity [6] | log(activity) [6] | Activity [4] | SMILES
70 | 4.16 | 0.981 | 6.01 | 0.23 | -0.63 | 0 | – | – | – | – | FC(F)(F)c1cccc(Nc2nc(CCN3CCOCC3)nc3sc4c(c23)CCCC4)c1
22 | 4.66 | – | – | – | – | – | inactive | – | – | – | FC(F)(F)c1cccc(Oc2nc(CN3CCOCC3)nc3sc4c(c23)CCCC4)c1
38 | 4.42 | – | – | – | – | – | inactive | – | – | – | FC(F)(F)c1cccc(Nc2nc(CN3CCOCC3)nc3scc(C4CCCCC4)c23)c1
48 | 4.32 | 8.02 | 5.1 | 0.19 | -0.73 | -0.53 | – | – | – | 0.29 | COc1cccc(Nc2nc(CN3CCOCC3)nc3sc4c(c23)CCCC4)c1
39 | 4.41 | 6.98 | 5.16 | 0.34 | -0.46 | -0.22 | – | – | – | 0.6 | FC(F)(F)c1cccc(Nc2nc(CN3CCCCC3)nc3sc4c(c23)CCCC4)c1
– | – | 8.39 | 5.08 | – | 0 | -0.4 | – | – | – | 0.4 | Fc1cccc(Nc2nc(CN3CCOCC3)nc3sc4c(c23)CCCC4)c1
59 | 4.23 | 11.4 | 4.95 | 0.13 | -0.9 | 0 | – | – | – | – | FC(F)(F)c1cccc(Nc2nc(CN3CCOCC3)nc3sc4c(c23)CCC4)c1
13 | 4.89 | 1.63 | 5.79 | 0.21 | -0.68 | -0.4 | – | – | – | 0.4 | FC(F)(F)c1cccc(Nc2nc(CCCN3CCOCC3)nc3sc4c(c23)CCCC4)c1
35 | 4.45 | 2.81 | 5.55 | 0.06 | -1.22 | -3 | – | – | – | – | Oc1cccc(Nc2nc(CN3CCOCC3)nc3sc4c(c23)CCCC4)c1
99 | 4 | 7.46 | 5.13 | – | 0 | -0.95 | – | – | – | 0.11 | c1ccc(Nc2nc(CN3CCOCC3)nc3sc4c(c23)CCCC4)cc1
